{
  "source": "ChEMBL document CHEMBL2396655",
  "about": "“Design, synthesis, and biological evaluation of (E)-N-aryl-2-arylethenesulfonamide analogues as potent and orally bioavailable microtubule-targeted anticancer agents” (J Med Chem, 2013)",
  "key": {"[1]": {"experiment": "Solubility of the compound in PBS by nephelometric analysis", "type": "physicochemical", "procedure,_shortened": "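Aqueous solubility in PBS was measured by nephelometry; the limit of complete solubility was taken as the concentration giving a statistical increase of light scattering over blank.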"}, "K562": {"test_system": "K562", "experiment": "Cytotoxicity against human K562 cells after 96 hrs by trypan blue exclusion assay", "type": "functional, cell-based", "procedure,_shortened": "(§1)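 Cells were grown in DMEM or RPMI with 10% FBS and plated at 2.5×10⁴ cells/well in 12-well dishes. Compounds were added 24 h later at various concentrations. After 96 h, viable cells were counted by trypan blue exclusion from duplicate wells. Results are the mean of two independent experiments.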"}, "DU-145 [2]": {"test_system": "DU-145", "experiment": "Induction of apoptosis in human DU145 cells assessed as caspase activation at 10 to 20 nM after 24 to 72 hrs by Western blotting analysis", "type": "functional, cell-based"}, "2008 [3]": {"test_system": "2008", "experiment": "Growth inhibition of human 2008 cells", "type": "functional"}, "Mus musculus [4]": {"test_system": "Mus musculus", "experiment": "AUC in ICR mouse at 5 mg/kg, po by LC-MS/MS analysis", "type": "ADME, organism-based, Plasma", "design": "dose 5 mg/kg, route oral", "conditions": "in vivo", "procedure,_shortened": "(§2)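 Male ICR mice, 6–8 weeks old, N=3 per group. Single 5 mg/kg dose in NMP:PEG300:water (1:4:5 v/v), given as IV bolus or oral gavage. Serial arterial blood was drawn through a carotid cannula at 2–360 min. Plasma was protein-precipitated with acetonitrile containing internal standard and assayed by LC/MS/MS. Parameters were derived by noncompartmental analysis.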"}, "Bos taurus": {"species": "Bos taurus", "experiment": "Inhibition of bovine brain tubulin assessed as destabilization of microtubule polymerization at 10 uM over 40 mins by spectrophotometric analysis", "procedure,_shortened": "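Purified bovine brain tubulin was incubated at 37 °C with 10 μM compound, DMSO or reference agents. Polymerization was followed as rising absorbance at 340 nm over 40 min. Data are representative of three independent experiments.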"}, "DU-145 [5]": {"test_system": "DU-145", "experiment": "Mitotoic arrest in human DU145 cells assessed as misalignment of chromosomes at 25 nM after 24 hrs by FITC and propidium iodide staining-based confocal laser microscopic analysis", "type": "functional, cell-based", "procedure,_shortened": "(§3)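 DU145 cells grown on glass coverslips, exposed to 0.025 μM for 24 h, fixed in 4% paraformaldehyde, permeabilized in PBS with 10% FBS/0.1% Triton X-100, stained with FITC-conjugated anti-α-tubulin (DM1A, 1 h, 37 °C) and propidium iodide (1 μg/mL, 5 min), then imaged by confocal microscopy (60× objective, XYZ-sectioning); DMSO-treated cells as vehicle.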"}, "DU-145 [6]": {"test_system": "DU-145", "experiment": "Mitotoic arrest in human DU145 cells assessed as rosette of condensed DNA without mitotic spindle at 25 nM after 24 hrs by FITC and propidium iodide staining-based confocal laser microscopic analysis", "type": "functional, cell-based", "procedure,_shortened": "as §3"}, "[7]": {"experiment": "Cytotoxicity against human HepG2 cells after 4 hrs by Alamar Blue assay", "type": "cell-based", "conditions": "read-out: LD50"}, "DU-145 [8]": {"test_system": "DU-145", "experiment": "Induction of apoptosis in human DU145 cells assessed as increase in PARP cleavage at 10 to 20 nM after 24 to 72 hrs by Western blotting analysis", "type": "functional, cell-based", "procedure,_shortened": "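DU145 cells were plated at 1.0×10⁶ per plate and treated 24 h later with DMSO or increasing concentrations, then harvested at set time points. Cells were lysed in 0.1% Triton X-100 buffer with protease inhibitors. Equal protein was run on 10% SDS-PAGE, blotted with anti-PARP and detected with IRDye 800 secondary on Odyssey.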"}, "Plasma [9]": {"test_system": "Plasma", "experiment": "Plasma protein binding in rat at 10 to 50 uM by equilibrium dialysis", "type": "ADME, cell-free"}, "Liver": {"test_system": "Liver", "experiment": "Metabolic stability in dog liver S9 fraction assessed as compound remaining at 10 uM after 1 hr by LC-MS/MS analysis", "type": "ADME, subcellular, Canis lupus familiaris", "conditions": "s9, 1 h", "procedure,_shortened": "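Compound at 10 μM was incubated with rat, dog or human liver S9 fraction (1 mg/mL) for 0, 30 and 60 min. Parent remaining at 1 h was quantified by LC-MS/MS.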"}, "CCRF-CEM": {"test_system": "CCRF-CEM", "experiment": "Resistance factor, ratio of GI50 for multidrug-resistant human CEM/C2 cells to GI50 for human CEM cells", "type": "functional"}, "2008 [10]": {"test_system": "2008", "experiment": "Resistance factor, ratio of GI50 for paclitaxel-resistant human 2008/17/4 cells to GI50 for human 2008 cells", "type": "functional"}, "Tubulin (Sus scrofa)": {"biological_target": "Tubulin (Sus scrofa) (UniProt P02554+P02550)", "experiment": "Competitive binding affinity to pig brain tubulin paclitaxel binding site at 0.1 to 100 uM after 1 hr by mass spectrophotometric analysis in presence of paclitaxel and GTP", "procedure,_shortened": "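Porcine brain tubulin (1.0 mg/mL) in PIPES 80 mM, MgCl₂ 2 mM, EGTA 0.5 mM, pH 6.9, at 37 °C. […] Competitor was 0.1–100 μM for 1 h. Unbound ligand in the 30 kDa ultrafiltrate was measured by MS. Runs were in triplicate; IC50 came from a Hill fit.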"}, "Plasma [11]": {"test_system": "Plasma", "experiment": "Plasma protein binding in human at 10 to 50 uM by equilibrium dialysis", "type": "ADME, cell-free"}, "DU-145 [12]": {"test_system": "DU-145", "experiment": "Cell cycle arrest in human DU145 cells assessed as accumulation at subG1 phase at 0.005 to 0.02 uM after 24 hrs by propidium iodide staining-based FACS flow cytometric analysis", "type": "functional", "procedure,_shortened": "(§4)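 DU145 cells were plated at 1.0×10⁶ per dish in DMEM/10% FBS and treated 24 h later with increasing concentrations. After 24 h, attached and floating cells were pooled and fixed in ice-cold 70% ethanol for at least 24 h. Cells were stained with propidium iodide (50 μg/mL) plus RNase A for 30 min at 37 °C, then read on a FACScan with cell-cycle modelling.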"}, "Tubulin": {"biological_target": "Tubulin (Sus scrofa, UniProt P02554+P02550)", "experiment": "Competitive binding affinity to pig brain tubulin colchicine binding site after 1 hr by mass spectrophotometric analysis in presence of colchicine", "type": "tissue-based", "procedure,_shortened": "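Porcine brain tubulin (1.0 mg/mL) in PIPES 80 mM, MgCl₂ 2 mM, EGTA 0.5 mM, pH 6.9, at 37 °C. Competitor was 0.1–100 μM for 1 h. Unbound ligand in the 30 kDa ultrafiltrate was measured by MS. Runs were in triplicate; IC50 came from a Hill fit.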"}, "MIA PaCa-2": {"test_system": "MIA PaCa-2", "experiment": "Antitumor activity against human MIAPaCa2 cells assessed as inhibition of anchorage-independent growth after 3 weeks by NBT staining-based soft agar assay", "type": "functional, cell-based", "procedure,_shortened": "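MIA-PaCa-2 cells (1.0×10⁵) in growth medium with compound were mixed into 0.4% Noble top agar over a 0.8% bottom layer. Each concentration was plated in triplicate. Plates were incubated 3 weeks at 37 °C, 5% CO₂, then stained with 0.05% nitroblue tetrazolium for 48 h and photographed.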"}, "[13]": {"experiment": "Cytotoxicity against human U87 cells after 96 hrs by sulforhodamine B assay", "type": "functional, cell-based, U-87MG ATCC", "conditions": "U-87 MG"}, "A-431": {"test_system": "A-431", "experiment": "Cytotoxicity against human A431 cells after 96 hrs by trypan blue exclusion assay", "type": "functional", "conditions": "A-431, 96 h", "procedure,_shortened": "as §1"}, "DU-145 [14]": {"test_system": "DU-145", "experiment": "Cell cycle arrest in human DU145 cells assessed as accumulation at G2/M phase at 0.005 uM after 24 hrs by propidium iodide staining-based FACS flow cytometric analysis", "type": "functional", "procedure,_shortened": "as §4"}, "Plasma [15]": {"test_system": "Plasma", "experiment": "Plasma protein binding in dog at 10 to 50 uM by equilibrium dialysis", "type": "ADME, cell-free, Canis lupus familiaris"}, "[16]": {"experiment": "Growth inhibition of multidrug-resistant human MES-SA/Dx5 cells", "type": "functional"}, "MES-SA": {"test_system": "MES-SA", "experiment": "Resistance factor, ratio of GI50 for multidrug-resistant human MES-SA/Dx5 cells to GI50 for human MES-SA cells", "type": "functional"}, "Mus musculus [17]": {"test_system": "Mus musculus", "experiment": "AUC in ICR mouse at 5 mg/kg, iv by LC-MS/MS analysis", "type": "ADME, organism-based, Plasma", "design": "dose 5 mg/kg, route intravenous", "conditions": "in vivo", "procedure,_shortened": "as §2"}},
  "note": "Calls of active or inactive are those of the source. No cut-off for these calls is given here.",
  "data": [
    {"smiles": "COc1cc(OC)c(/C=C/S(=O)(=O)Nc2ccc(OC)c(N)c2)c(OC)c1", "values": [
      {"measurement": "solubility kinetic", "setting": "[1]", "value": 62.5, "unit": "µM"},
      {"measurement": "Activity", "setting": "K562", "value": "Dose-dependent effect"},
      {"measurement": "GI50", "setting": "K562; K562, 96 h", "value": 0.003, "unit": "µM"},
      {"measurement": "IC50", "setting": "K562; K562, 96 h", "value": 0.003, "unit": "µM"},
      {"measurement": "Activity", "setting": "DU-145 [2]", "value": "Active"},
      {"measurement": "GI50", "setting": "2008 [3]", "value": 0.006, "unit": "µM"},
      {"measurement": "AUC", "setting": "Mus musculus [4]", "value": 700, "unit": "ng·h/mL"},
      {"measurement": "inhibition", "setting": "Bos taurus", "value": "Active"},
      {"measurement": "Activity", "setting": "DU-145 [5]", "value": "Active"},
      {"measurement": "Activity", "setting": "DU-145 [6]", "value": "Active"},
      {"measurement": "CC50 at 4 h", "setting": "[7]", "value": "> 1000", "unit": "µM"},
      {"measurement": "Activity", "setting": "DU-145 [8]", "value": "Active"},
      {"measurement": "PPB", "setting": "Plasma [9]", "value": 99.73, "unit": "%"},
      {"measurement": "Stability", "setting": "Liver", "value": 57, "unit": "%"},
      {"measurement": "RatioGI50", "setting": "CCRF-CEM", "value": 1},
      {"measurement": "RatioGI50", "setting": "2008 [10]", "value": 1},
      {"measurement": "Activity", "setting": "Tubulin (Sus scrofa)", "value": "inactive"},
      {"measurement": "PPB", "setting": "Plasma [11]", "value": 99.67, "unit": "%"},
      {"measurement": "Activity", "setting": "DU-145 [12]", "value": "Active"},
      {"measurement": "IC50", "setting": "Tubulin", "value": 3.68, "unit": "µM"},
      {"measurement": "inhibition", "setting": "MIA PaCa-2", "value": "Dose-dependent effect"},
      {"measurement": "IC50", "setting": "[13]", "value": 0.009, "unit": "µM"},
      {"measurement": "GI50", "setting": "A-431", "value": 0.005, "unit": "µM"},
      {"measurement": "Activity", "setting": "DU-145 [14]", "value": "Active"},
      {"measurement": "PPB", "setting": "Plasma [15]", "value": 98.48, "unit": "%"},
      {"measurement": "GI50", "setting": "[16]", "value": 0.01, "unit": "µM"},
      {"measurement": "RatioGI50", "setting": "MES-SA", "value": 1.6},
      {"measurement": "AUC", "setting": "Mus musculus [17]", "value": 2040, "unit": "ng·h/mL"}
    ]}
  ]
}
